Published values collected from several papers.
Compare with care: the assays were run in different laboratories.
Matrix: plasma
Route: oral

| SMILES | test system | setting | Vd/F [L] |
| --- | --- | --- | --- |
| CCOc1cc([C@@H](CS(C)(=O)=O)N2C(=O)c3cccc(NC(C)=O)c3C2=O)ccc1OC | human | 30 mg, single dose, healthy volunteers | 141 |
| NC[C@@](O)(c1ccc(Cl)cc1)c1ccc(-c2cn[nH]c2)cc1 | human | 5 mg, patients | 1400 |
| c1cnc2ccc(Nc3nc(NC4CC4)c4nc[nH]c4n3)cc2c1 | human | 400 mg/m², patients | 546 |
| CC(C)(Sc1ccncc1-c1ccc(C#N)c2ccccc12)C(=O)O | male human | 2 mg, single dose, fasted, healthy volunteers | 394 |
| Cc1cc(Nc2cc(N3CCN(C)CC3)nc(/C=C/c3ccccc3)n2)n[nH]1 | human | 120 mg/m², multiple doses, patients | 847 |
| CO[C@H]1CC[C@H](N2C(=O)CNc3ncc(-c4ccc(C(C)(C)O)nc4)nc32)CC1 | human | 15 mg, patients | 192 |
| CCOc1ccc(Cc2cc([C@@H]3O[C@H](CO)[C@@H](O)[C@H](O)[C@H]3O)ccc2Cl)cc1 | human | 10 mg, multiple doses, steady state | 320 |
| C[C@@]1(c2cc(NC(=O)c3ccc(C#N)cn3)ccc2F)C=CSC(N)=N1 | human | 3 mg, single dose | 235 |
| COc1ccc([C@@H]2CN(C(=O)[C@@H](O)CO)C[C@@]2(C)[C@@H](C)O)cc1OC1CN(c2ccc(C)cn2)C1 | human | 0.1 mg, single dose, healthy volunteers | 23.8 |
| N#CN1C[C@H](n2nc(-c3ccc(Oc4ccc(Cl)cn4)cc3)c(C(N)=O)c2N)CCC12CC2 | human | 600 mg, fasted | 1060 |
| C=C(F)C(=O)N1CCN(c2nc(OC[C@@H]3CCCN3C)nc3c2CCN(c2cccc4cccc(Cl)c24)C3)C[C@@H]1CC#N | human | 600 mg, single dose, fasted | 527 |
| COc1cc(C(=O)NC2CCN(C)CC2)c(F)cc1Nc1ncc(C(F)(F)F)c(Oc2cccc3c2C(=O)N(C)C3)n1 | human | 50 mg, single dose, patients | 581 |
| C[C@@H](c1ccc2nccn2c1)n1nnc2ncc(-c3cnn(C)c3)nc21 | human | 200 mg | 310 |
